This note sets out measurements from ChEMBL document CHEMBL3392953, “Synthesis and biological evaluation of furanoallocolchicinoids” (J Med Chem, 2015).

Where only a bound is given, the exact number is not on record here.

Data set [1] has as its system HEK293. Briefly: Cytotoxicity against HEK293 cells after 72 hrs by MTT assay. It counts as functional, cell-based. Particulars: Homo sapiens, HEK293, 72 h. In outline:
(§1)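 Cells seeded at 3x10^5 cells/mL 24 h before assay (HEK293, AsPC-1 in DMEM; Jurkat, W1308 in RPMI-1640; 10% FCS, 2-ME). Tenfold dilutions from […] to 1 nM added; untreated cells as controls. 72 h incubation, MTT 250 µg/ml added for last 6 h, formazan dissolved in DMSO, OD read. IC50 from titration curves; inhibition index = 1 − OD(treated)/OD(control).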

Data set [2] concerns ASPC1. Briefly: Cytotoxicity against human AsPC1 cells after 72 hrs by MTT assay. Format: functional, cell-based. To be noted: ASPC1, 72 h. The essentials:
as §1

Data set [3] is described as follows: Cytotoxicity against mouse W1308 cells after 72 hrs by MTT assay. It counts as functional, cell-based. To be noted: W1308, 72 h. In outline:
as §1

Data set [4] has as its system Jurkat. Briefly: Cytotoxicity against human Jurkat cells after 72 hrs by MTT assay. It counts as functional, cell-based. The essentials:
as §1
For orientation: Tetrazolium assays rely on reduction of a dye to a coloured formazan, in cell work by metabolically active cells.

Data set [5] deals with Jurkat. Briefly: Growth inhibition of human Jurkat cells at 100 uM after 72 hrs by MTT assay. It counts as functional. To be noted: read-out: GI.
Data set [6] concerns HEK293. Briefly: Growth inhibition of HEK293 cells at 100 uM after 72 hrs by MTT assay. It counts as functional. To be noted: Homo sapiens, HEK293, 72 h; read-out: GI.
Data set [7] in a line: Growth inhibition of mouse W1308 cells at 100 uM after 72 hrs by MTT assay. It counts as functional. To be noted: W1308, 72 h, read-out: GI.
Data set [8] has as its system ASPC1. Briefly: Growth inhibition of human AsPC1 cells at 100 uM after 72 hrs by MTT assay. Particulars: ASPC1, 72 h, read-out: GI. Format: functional.
Data set [9] can be described thus: Induction of apoptosis in mouse W1308 cells assessed as pre-apoptotic cells level at 200 nM after 48 hrs by 3,3'-dihexyloxacarbocyanine iodide and propidium iodide staining based flow cytometry (reference value: 17%). It counts as functional. For orientation: Flow cytometry measures light scatter and fluorescence of single cells or particles in a stream.
Data set [10] can be described thus: Inhibition of lamb brain tubulin polymerization assessed as reduction in microtubule assembly by spectrophotometry. Further details: species or system Ovis aries. The essentials: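 Tubulin purified from lamb brain by ammonium sulfate fractionation and ion-exchange chromatography. Assembly in 20 mM sodium phosphate, 1 mM EGTA, 10 mM MgCl2, 3.4 M glycerol, 1 mM GTP, pH 6.5, started by warming to 37 °C; turbidity followed at 350 nm over time. Inhibition plotted against ligand:tubulin molar ratio.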

Data set [11] is described as follows: Induction of apoptosis in mouse W1308 cells assessed as apoptotic cells level at 200 nM after 48 hrs by 3,3'-dihexyloxacarbocyanine iodide and propidium iodide staining based flow cytometry (reference value: 11%). It counts as functional.
Data set [12] has as its system Mus musculus. Briefly: Toxicity in C57BL/6 mouse assessed as interphase microtubule de-stabilizing activity by measuring influx of rhodamine in to spleen at 1 mg/kg, iv co-administered with rhodamine B by fluorimetry. Format: organism-based. Further details: dose 1 mg/kg, route intravenous. Particulars: in vivo. The essentials: (§2)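 Intact mice, 6–8 wk, 3 per group; compound dissolved in DMSO at 20 mM, 4 µl diluted into 200 µl saline (1 mg/kg), mixed with 50 µl rhodamine B, single i.v. injection; controls DMSO plus rhodamine B. Killed 4 h later; organs cut, extracted in 0.3N acid in ethanol 2 h at 37 °C, centrifuged, supernatant fluorescence read with 540 nm filter.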

Data set [13] has as its system Mus musculus. Briefly: Toxicity in C57BL/6 mouse assessed as interphase microtubule de-stabilizing activity by measuring influx of rhodamine in to heart at 1 mg/kg, iv co-administered with rhodamine B by fluorimetry. It counts as organism-based. Further details: dose 1 mg/kg, route intravenous. Particulars: in vivo. The essentials: as §2
Data set [14] has as its system Mus musculus. Briefly: Toxicity in C57BL/6 mouse assessed as interphase microtubule de-stabilizing activity by measuring leakage of rhodamine through the gut at 1 mg/kg, iv co-administered with rhodamine B by fluorimetry. Particulars: in vivo. Further details: dose 1 mg/kg, route intravenous. It counts as organism-based. In outline:
as §2

Data set [15] can be described thus: Reduction in blood-brain barrier permeability in […]. It counts as ADME, tissue-based, C57BL/6, Endothelial cell. Further details: scale not given: the % may be the effect or the level left. Particulars: mouse. In outline:
as §2

As for `COc1cc2c(c(OC)c1OC)-c1cc3cc(-c4ccccc4)oc3cc1[C@@H](NC(C)=O)CC2`, the IC50 worked out at 4 µM in the data set on HEK293 [1], 20 µM with ASPC1 [2], 8 µM in data set [3] and 4 µM in the data set with Jurkat [4].
Turning to `COc1cc2c(c(OC)c1OC)-c1cc3cc(C(C)O)oc3cc1[C@@H](NC(C)=O)CC2` (some centres undefined), the inhibition of growth at 100 µM (in the data set with Jurkat [5]; in the data set on HEK293 [6]; in data set [7]; with ASPC1 [8]) was 60% in each case. For the same compound, the IC50 in the data set with HEK293 [1] is < 0.2 µM; with ASPC1 [2] it was < 0.2 µM; in data set [3], < 0.2 µM; with Jurkat [4] it was < 0.2 µM; in data set [10], 0.3 molar ratio. Further, the Activity is reported as 29% in [9] and 20% in [11].
As for `COc1cc2c(c(OC)c1OC)-c1cc3ccn(C)c3cc1C(=O)CC2`, the IC50 is < 0.2 µM with HEK293 [1], 0.8 µM with ASPC1 [2], < 0.2 µM in data set [3] and < 0.1 µM with Jurkat [4].
Turning to `COC(=O)CCCCCCCCc1cc2cc3c(cc2o1)[C@@H](NC(C)=O)CCc1cc(OC)c(OC)c(OC)c1-3`, the IC50 (in the data set with HEK293 [1]; with ASPC1 [2]; in data set [3]; in the data set with Jurkat [4]) was > 100 µM each time.
Take `COc1cc2c(c(OC)c1OC)-c1cc3cc(CCO)oc3cc1[C@@H](NC(C)=O)CC2`: the inhibition of growth at 100 µM (in the data set on Jurkat [5]; with HEK293 [6]; in data set [7]; in the data set on ASPC1 [8]) was 50% each time. The IC50 with HEK293 [1] was found to be 1 µM; in the data set with ASPC1 [2], 2 µM; in data set [3], 1 µM; with Jurkat [4], 1 µM.
On to `COc1cc2c(c(OC)c1OC)-c1ccc(OC)c(=O)cc1[C@@H](NC(C)=O)CC2` [COLCHICINE], for which the Activity result in the data set with Mus musculus [12], in the data set on Mus musculus [13] and with Mus musculus [14] was “Toxic” throughout.
Turning to `COc1cc2c(c(OC)c1OC)-c1cc3cc(C4(O)CCCC4)oc3cc1[C@@H](NC(C)=O)CC2`, the inhibition of growth at 100 µM (in the data set with Jurkat [5]; in the data set on HEK293 [6]; in [7]; with ASPC1 [8]) was 50% each time. In addition, the IC50 turned out to be 4 µM in the data set with HEK293 [1], 20 µM in the data set on ASPC1 [2], 8 µM in data set [3] and 4 µM in the data set on Jurkat [4].
With `COc1cc2c(c(OC)c1OC)-c1ccc3c(ccn3C)c1C(=O)CC2`, the IC50 (in the data set on HEK293 [1]; in the data set with ASPC1 [2]; in data set [3]; in the data set on Jurkat [4]) was < 0.02 µM in each case. The results for the Activity in [9] and in data set [11] were 20% and 29%, respectively.
Regarding `COc1cc2c(c(OC)c1OC)-c1cc3cc(-c4ccccn4)oc3cc1[C@@H](NC(C)=O)CC2`, the IC50 was 20 µM with HEK293 [1], 20 µM in the data set with ASPC1 [2], 10 µM in data set [3] and 20 µM in the data set with Jurkat [4].
In the case of `COc1cc2c(c(OC)c1OC)-c1cc3cc(COC(C)=O)oc3cc1[C@@H](NC(C)=O)CC2`, the inhibition of growth at 100 µM (with Jurkat [5]; with HEK293 [6]; in [7]; in the data set with ASPC1 [8]) was 50% each time. Moreover, the IC50 with HEK293 [1] came to 1 µM; with ASPC1 [2], 2 µM; in data set [3], 1 µM; in the data set with Jurkat [4] it was 1 µM.
Take `COc1ccc(/C=C\c2cc(OC)c(OC)c(OC)c2)cc1O` [COMBRETASTATIN A4]: the Activity entry with Mus musculus [12] is reported as “Toxic”; in the data set on Mus musculus [13] it was “Toxic”; in data set [15] it was 40%; with Mus musculus [14] it was “Toxic”. For the same compound, the ligand/tubulin molar ratio in data set [10] is 0.09.
As to `CCN(CC)Cc1cc2cc3c(cc2o1)[C@@H](NC(C)=O)CCc1cc(OC)c(OC)c(OC)c1-3`, the IC50 with HEK293 [1] is > 100 µM; in the data set on ASPC1 [2], 20 µM; in [3], > 100 µM; with Jurkat [4] it was > 100 µM.
